Measurements from different studies.
PARP1: Poly [ADP-ribose] polymerase 1 (PARP1, Homo sapiens, UniProt P09874)
ADORA2A: Adenosine receptor A2a (ADORA2A, Homo sapiens, UniProt P29274)
PDE5A: cGMP-specific 3',5'-cyclic phosphodiesterase (PDE5A, Homo sapiens, UniProt O76074)
SPHK1: Sphingosine kinase 1 (SPHK1, Homo sapiens, UniProt Q9NYA1)
EHMT1: Histone-lysine N-methyltransferase EHMT1 (EHMT1, Homo sapiens, UniProt Q9H9B1)
CNR1: Cannabinoid receptor 1 (CNR1, Homo sapiens, UniProt P21554)
OPRK1: Kappa-type opioid receptor (OPRK1, Homo sapiens, UniProt P41145)
PIK3C2B: Phosphatidylinositol 4-phosphate 3-kinase C2 domain-containing subunit beta (PIK3C2B, Homo sapiens, UniProt O00750)

Structure (SMILES) | target | observed | action | technique | concentration | notes | inhibition [%]
O=C(NCCNC(=O)c1n[nH]c(=O)c2ccccc12)c1cccc(CN2C(=O)CNC2=O)c1 | PARP1 | enzyme activity | inhibitor | – | 0.5 µM | – | ~50
c1coc(-c2nc3cc(CN4CCNCC4)ccc3o2)c1 | ADORA2A | ligand displacement | – | radioligand | 10 µM | cell membranes | 15
C=CCN1C(=O)[C@H]2Cc3c([nH]c4ccccc34)[C@H](c3ccc(Br)s3)N2C1=O | PDE5A | enzyme activity | inhibitor | FP | 10 µM | – | 67
CCCc1ccc(CCc2ccc(-c3noc([C@@H]4CCCN4C(=N)N)n3)cc2C(F)(F)F)cc1 | SPHK1 | enzyme activity | inhibitor | radiometric | 1 µM | – | 6
O=C1C=CC(=O)c2c(O)cccc21 | EHMT1 | cell-free assay | – | – | 10 µM | – | -1
CC(C)(C)c1ccc(CCc2ccc(-c3noc([C@@H]4CCCN4C(=N)N)n3)cc2C(F)(F)F)cc1 | SPHK1 | enzyme activity | inhibitor | radiometric | 1 µM | – | 17
O=C1CCCc2ccc(F)cc2N1 | PARP1 | enzyme activity | inhibitor | – | 10 µM | – | 0
COc1ccc([C@@H]2c3[nH]c4ccccc4c3C[C@@H]3C(=O)N(C(C)(C)C)C(=O)N23)cc1OC | PDE5A | enzyme activity | inhibitor | FP | 50 µM | – | 54
O=C(c1ccc(F)cc1)N(Cc1ccccc1)C1CCCCC1 | CNR1 | cell-free assay | – | – | 10 µM | – | 18
O=C1N=C(N2CCCCN2)S/C1=C\c1ccc(F)cc1O | Thromboxane A2 receptor (TBXA2R, Homo sapiens, UniProt P21731) | ligand displacement | – | radioligand | 10 µM | – | 11
CCN(Cc1ccccc1C(F)(F)F)C(=O)C1CCN(S(=O)(=O)c2ccc3[nH]ncc3c2)CC1 | OPRK1 | ligand displacement | – | radioligand | 10 µM | – | 5
N=C(N)N1CCC[C@H]1c1nc(-c2ccc(CCC3CCCCC3)c(C(F)(F)F)c2)no1 | SPHK1 | enzyme activity | inhibitor | radiometric | 1 µM | – | 15
COc1cc(NC(C)=O)c(Cl)cc1C(=O)Nc1nccs1 | CNR1 | cell-free assay | – | – | 10 µM | – | 11.8
Cn1cncc1C1=CN(c2ncnc3[nH]cnc23)CCS1 | Interleukin-1 receptor-associated kinase-like 2 (IRAK2, Homo sapiens, UniProt O43187) | enzyme activity | inhibitor | radiometric | 50 nM | – | 30.7
CN(C)c1ccc2nc3ccc(=[N+](C)C)cc-3sc2c1 | EHMT1 | cell-free assay | – | – | 10 µM | – | 30
CN(C)C1CCN(CC#Cc2nn(C3CCCC3)c3nc(NCc4ccccc4)ncc23)C1 (stereo not shown) | Serine/threonine-protein kinase TBK1 (TBK1, Homo sapiens, UniProt Q9UHD2) | enzyme activity | inhibitor | FRET | 1 µM | – | 3
O=C(CSc1nc2nccnc2c(=O)n1CCc1ccccc1)Nc1nccs1 | SPHK1 | enzyme activity | inhibitor | – | 10 µM | – | 8
CCN1C(=O)[C@H]2Cc3c([nH]c4ccccc34)[C@@H](c3cccnc3)N2C1=O | PDE5A | enzyme activity | inhibitor | FP | 50 µM | – | 102
[H]/N=C(\N)N1CCC[C@H]1c1nc(-c2ccc(OCC=CCCCC)c(C(F)(F)F)c2)no1 | SPHK1 | enzyme activity | inhibitor | radiometric | 1 µM | – | 23
COCCOc1ccc(N2CCN(Cc3ccc4oc(-c5ccco5)nc4c3)CC2)cc1 | ADORA2A | ligand displacement | – | radioligand | 10 µM | cell membranes | 14
CC(C)CCn1c(SCC(=O)Nc2ccccc2C(F)(F)F)nc2nccnc2c1=O | PIK3C2B | enzyme activity | inhibitor | – | 10 µM | – | 23
COC(=O)[C@@H]1Cc2c([nH]c3ccccc23)[C@@H](c2ccc(OC)c(OC)c2)N1 | PDE5A | enzyme activity | inhibitor | FP | 50 µM | – | 7
CCN(CC)c1ccc(C2Nc3ccc(C(=O)c4ccccc4)cc3NC3=C2C(=O)CC(C)(C)C3)cc1 (stereo not shown) | OPRK1 | ligand displacement | – | radioligand | 10 µM | – | 10

Structure (SMILES) | target | observed | action | technique | concentration | notes | inhibition [%]
O=C1NCCCc2ccc(F)cc21 | PARP1 | enzyme activity | inhibitor | – | 10 µM | – | 15
CSCCC(NC=O)C(=O)NC(C)C(=O)O (stereo not shown) | EHMT1 | cell-free assay | – | – | 10 µM | – | 0
CC(C)(C)OC(=O)N1CCN(Cc2ccc3oc(-c4ccco4)nc3c2)CC1 | ADORA2A | ligand displacement | – | radioligand | 10 µM | cell membranes | 15
Cc1cc(-c2ccc(/N=N/c3ccc4c(S(=O)(=O)O)cc(S(=O)(=O)O)c(N)c4c3O)c(C)c2)ccc1/N=N/c1ccc2c(S(=O)(=O)O)cc(S(=O)(=O)O)c(N)c2c1O | EHMT1 | cell-free assay | – | – | 10 µM | – | 48
N#Cc1cc(Cn2c(N3CCCC3)nc3ccccc32)ccc1F | Histamine H4 receptor (HRH4, Homo sapiens, UniProt Q9H3N8) | ligand displacement | – | – | 10 µM | – | -16
CCN1C(=O)[C@H]2Cc3c([nH]c4ccccc34)[C@@H](c3ccc(OC)c(OC)c3)N2C1=O | PDE5A | enzyme activity | inhibitor | FP | 50 µM | – | 78
COc1ccc(-n2nc(OCCCN3CCCCC3)ccc2=O)cc1 | Sodium channel protein type 9 subunit alpha (SCN9A, Homo sapiens, UniProt Q15858) | ligand displacement | – | – | 1 µM | – | 32.1
O=c1c(O)cccc2c([C@H]3Oc4cc(O)cc(O)c4C[C@H]3O)cc(O)c(O)c12 | EHMT1 | cell-free assay | – | – | 10 µM | – | 5
N=C(N)N1CCC[C@H]1c1nc(-c2ccc(CCC3CCCC3)c(C(F)(F)F)c2)no1 | SPHK1 | enzyme activity | inhibitor | radiometric | 1 µM | – | 0
COc1ccc(-c2nc3cc(CCCN4CCN(c5ccccc5)CC4)ccc3o2)cc1OC | ADORA2A | ligand displacement | – | radioligand | 10 µM | cell membranes | 11
Ic1cccc2cnccc12 | Sigma non-opioid intracellular receptor 1 (SIGMAR1, Homo sapiens, UniProt Q99720) | ligand displacement | – | radioligand | 10 µM | – | 21
Oc1cccc(Nc2nc(-c3ccc(F)cc3F)cs2)c1 | Endothelin-1 receptor (EDNRA, Homo sapiens, UniProt P25101) | cell-free assay | – | – | 10 µM | – | -11.2
CN(C)c1ccc(C(=C2C=CC(=[N+](C)C)C=C2)c2ccc(N(C)C)cc2)cc1 | EHMT1 | cell-free assay | – | – | 10 µM | – | 62
[H]/N=C(/N)N1CCC[C@H]1c1nc(-c2ccc(OCCC=CCCC)c(C(F)(F)F)c2)no1 | SPHK1 | enzyme activity | inhibitor | radiometric | 1 µM | – | 11
COC(=O)[C@H]1Cc2c([nH]c3ccccc23)[C@H](c2cccnc2)N1 | PDE5A | enzyme activity | inhibitor | FP | 50 µM | – | 30
O=C(CN1CCN(c2ccccc2)CC1)Nc1ccc2oc(-c3ccco3)nc2c1 | ADORA2A | ligand displacement | – | radioligand | 10 µM | cell membranes | 12
CCCC=CCOc1ccc(-c2noc([C@@H]3CCCN3C(=N)N)n2)cc1C(F)(F)F | SPHK1 | enzyme activity | inhibitor | radiometric | 1 µM | – | 12
CC(C)(C)N1C(=O)[C@@H]2Cc3c([nH]c4ccccc34)[C@H](c3cccnc3)N2C1=O | PDE5A | enzyme activity | inhibitor | FP | 50 µM | – | 45
O=C(Nc1ccc(S(=O)(=O)N2CCC(Cl)CC2)cc1)c1ccc([N+](=O)[O-])o1 | OPRK1 | cell-free assay | – | – | 10 µM | – | 7
O=C(CSc1nc2nccnc2c(=O)n1CCc1ccccc1)Nc1ccccc1 | PIK3C2B | enzyme activity | inhibitor | – | 10 µM | – | 72
COC(=O)[C@@H]1Cc2c([nH]c3ccccc23)[C@@H](c2ccc(OC)c(OC)c2)N1C(=O)CCl | PDE5A | enzyme activity | inhibitor | FP | 50 µM | – | 22
O=C(c1ccc(Cl)cc1)N(Cc1ccccc1)C1CCCCC1 | CNR1 | cell-free assay | – | – | 10 µM | – | 11.1
O=c1[nH]c(-c2c[nH]c3ncccc23)nc2ccccc12 | PARP1 | enzyme activity | inhibitor | ELISA | 10 µM | – | 28
